Reference: PubChem BioAssay AID504382 (The Scripps Research Institute Molecular Screening Center, 2011)
Screen size: about 2,500 compounds; about 460 (18%) were called active. Only a sample is shown. Unmarked numbers belong to inactive results.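 Rule for the calls: active = mean activation above a cutoff of low control average plus 3 SD from the earlier screen (cut at about 12% in these data); inactive = the rest.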

Experiment: compound fluorescence interference without thin filaments, confirmation, artefact control for cardiac RTF calcium sensitizer project, biochemical (AID 504382)
Details: IANBD fluorescence interference counterscreen, buffer, EC20 Ca2+; at 7.2 µM; stronger effect = higher value; scaled: EC20 calcium 0, EC100 calcium 100
How it was run: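 Medium: MOPS/KCl/MgCl2/EGTA/NTA/DTT buffer, pH 7.2 | Reagent: EC20 calcium, 0.472 mM | Compound dosing: 7.2 µM single dose | Times: 15 min compound exposure at 25 °C | Signal: Fluorescence, 480/540 nm | Measure: Interference relative to controls | Repeats: Triplicate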

| SMILES | fluorescence artifact activation |
| --- | --- |
| CC(=O)Nc1cccc(C(=O)/C=C/c2ccc(N(C)C)cc2)c1 | 6.61% |
| Fc1ccc(-c2[nH]ncc2CN(CC2CCC2)CC2CCCO2)c(F)c1 (stereo unspecified) | 8.43% |
| COc1ccc(C(=O)/C=C/c2cn(CC(O)CN3CCOCC3)c3ccccc23)cc1 (stereo unspecified) | 6.56% |
| COc1cc(/C=C(\C#N)c2nc3ccccc3o2)ccc1O | 0.62% |
| Cc1ccc2[nH]c(C)c(/C=C/c3cc[n+](C)cc3)c2c1 | 54.8% (active) |
| CCOC(=O)N1CCN(C(=S)Nc2ccccc2C)CC1 | 7.89% |
| O=S(=O)(c1ccc(NC(=S)Nc2ccccc2)cc1)N1CCOCC1 | 0.1% |
| O=C(OCCN1C(=O)c2cccc3c(N4CCOCC4)ccc(c23)C1=O)c1ccc(Cl)cc1 | 1.59% |
| Cc1nnc(N2CCOCC2)c2nn(-c3cccc(Cl)c3)c(C)c12 | 0.16% |
| CN(CC(=O)NCc1ccc(Cl)cc1)S(=O)(=O)c1cccc2cccnc12 | 0.14% |
| Cc1cc(C)c(/C=C2\C(=O)Nc3ccccc32)[nH]1 | 4.55% |
| Cc1ccc(C)c(C2=NNC(=O)CC2)c1 | 0.16% |
| COc1ccc(/C=N/N=C2/CC(C)(C)Cc3n[nH]c(=O)cc32)cc1 | 357% (active) |
| O=C1C(=Cc2ccco2)CCCC1=Cc1ccco1 | 6.25% |
| CCOc1ccc(C(=O)NC2CCN(C(=O)Nc3ccccc3OC)CC2)cc1 | -0.03% |
| COc1ncnc2c1N=C1CC(C)(C)CC(N)=C1S2 | 17.8% (active) |
| O=S1(=O)CCOC[C@H](CC2CCCCC2)N1Cc1ccccc1 | 0.05% |
| Cc1ccc(NC(=O)Nc2ccc(F)cc2)cc1Cl | 4.13% |
| Cn1nc(-c2ccccc2)c(C(=O)Nc2ccc(C(F)(F)F)cc2)c1Cl | 5.74% |
| COc1cccc(C(=O)Nc2cc(C(=O)NCc3ccc(C)cc3)ccc2N2CCC3(CC2)CC(c2cccc(Br)c2)=NO3)c1 | -0.03% |
| CCCCCCCC(=O)Nc1ccc(S(=O)(=O)Nc2nccs2)cc1 | 12.5% (active) |
| CC(OC(=O)/C(C#N)=C/c1ccc(N(C)C)cc1)C(=O)N(C)c1ccccc1 (stereo unspecified) | 0.19% |
| CCOc1ccc(C(=O)NCC(=O)Nc2ncccc2C)cc1OCC | 1.27% |

| SMILES | fluorescence artifact activation |
| --- | --- |
| Oc1[nH]c2ccccc2c1N=Nc1ccccc1Cl | 0.13% |
| O=C(/C=C/c1ccccc1)N/C(=C/c1ccccc1)C(=O)NCCCO | 0.08% |
| Cc1cc[n+](-c2[nH]c(=O)sc2/C=N/NC([S-])=Nc2ccccc2)cc1 | 1.49% |
| COc1cc(/C=N/NC(=O)c2cc(-c3ccccc3Cl)nc3ccccc23)cc(OC)c1O | 8.56% |
| CC1=Nc2ccccc2/C1=C\c1nc(-c2ccc(F)cc2)oc1O | 0.71% |
| O=C(c1ccncc1)N(Cc1ccccc1)Cc1nc2ccccc2c(=O)[nH]1 | 0.03% |
| COC(=O)C1=COC(C)C2CN3CCc4c([nH]c5ccccc45)C3CC12 (stereo unspecified) | 1.05% |
| O=C(Cc1nc2ccccc2[nH]c1=O)c1ccccc1 | 0.01% |
| CN(C)c1ccc(/C=C/C(=O)c2ccc3c(c2)OCO3)cc1 | 2.49% |
| C=CCOc1ccc(C2C(C(=O)c3cccs3)=C(O)C(=O)N2c2nnc(C)s2)cc1 (stereo unspecified) | 0.1% |
| CCn1c(C(C)NC(C)=O)nc2ccccc21 (stereo unspecified) | 2.7% |
| CCNC(=O)COc1ccc(-c2ccccc2)cc1 | 0.09% |
| O=C(NCc1ccccc1Cl)c1ccc2nc[nH]c2c1 | -0.08% |
| O=C(N/N=C/c1sc(N2CCOCC2)nc1-c1ccccc1)c1cccc(S(=O)(=O)N2CCCC2)c1 | 0% |
| C=CC[C@@H](CC(=O)N(CCO)Cc1ccccc1)C(=O)N[C@@H](COC(=O)[C@@H](CC=C)Cc1ccc(F)cc1)Cc1ccccc1 | 0.09% |
| N#C/C(=C/c1ccc(N2CCCCC2)o1)C(=O)Nc1ccc2ccccc2c1 | 52.8% (active) |
| Cc1c(N=C2N=C(NC(=O)Nc3ccc(Cl)cc3)c3ccccc32)c(=O)n(-c2ccccc2)n1C | 20.3% (active) |
| N#CC1CC(c2ccc([N+](=O)[O-])cc2)=NN1c1ccc([N+](=O)[O-])cc1 (stereo unspecified) | 0.52% |
| CN1CCC/C1=C/C=C1\SC(=S)NC1=O | 0.02% |
| Cc1nc(NC(=O)C(Cl)Cl)sc1C(=O)N(C)C | 0.56% |
| Nc1nnnn1/N=C/c1cc(Cl)cc(Cl)c1O | 0.11% |
| COCCN=c1scc(-c2cc(OC)c(OC)c(OC)c2)n1/N=C/c1c(C)[nH]c2ccccc12 | 21.1% (active) |
| COCCN1C(=O)N[C@@H](c2cccc(C(F)(F)F)c2)C(C(=O)OC)=C1C | 13.5% (active) |
